Compound activity from PubChem.
HKDC1 inhibitor: HKDC1 hexokinase inhibitors, primary screen, biochemical, fluorescence, uHTS. recombinant HKDC1, G6PDH/diaphorase resazurin coupled fluorescence. inhibition, % at 20 µM. 0.16% of 340,000 active. AID 493160, 2011;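 active = inhibition above about 35% when tested at 20 µM, limit read from the data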;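 also: plate controls were DMSO wells with enzyme for no effect and DMSO wells lacking enzyme for full effect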
Target sequence (Q2TB90 whole entry, looked up): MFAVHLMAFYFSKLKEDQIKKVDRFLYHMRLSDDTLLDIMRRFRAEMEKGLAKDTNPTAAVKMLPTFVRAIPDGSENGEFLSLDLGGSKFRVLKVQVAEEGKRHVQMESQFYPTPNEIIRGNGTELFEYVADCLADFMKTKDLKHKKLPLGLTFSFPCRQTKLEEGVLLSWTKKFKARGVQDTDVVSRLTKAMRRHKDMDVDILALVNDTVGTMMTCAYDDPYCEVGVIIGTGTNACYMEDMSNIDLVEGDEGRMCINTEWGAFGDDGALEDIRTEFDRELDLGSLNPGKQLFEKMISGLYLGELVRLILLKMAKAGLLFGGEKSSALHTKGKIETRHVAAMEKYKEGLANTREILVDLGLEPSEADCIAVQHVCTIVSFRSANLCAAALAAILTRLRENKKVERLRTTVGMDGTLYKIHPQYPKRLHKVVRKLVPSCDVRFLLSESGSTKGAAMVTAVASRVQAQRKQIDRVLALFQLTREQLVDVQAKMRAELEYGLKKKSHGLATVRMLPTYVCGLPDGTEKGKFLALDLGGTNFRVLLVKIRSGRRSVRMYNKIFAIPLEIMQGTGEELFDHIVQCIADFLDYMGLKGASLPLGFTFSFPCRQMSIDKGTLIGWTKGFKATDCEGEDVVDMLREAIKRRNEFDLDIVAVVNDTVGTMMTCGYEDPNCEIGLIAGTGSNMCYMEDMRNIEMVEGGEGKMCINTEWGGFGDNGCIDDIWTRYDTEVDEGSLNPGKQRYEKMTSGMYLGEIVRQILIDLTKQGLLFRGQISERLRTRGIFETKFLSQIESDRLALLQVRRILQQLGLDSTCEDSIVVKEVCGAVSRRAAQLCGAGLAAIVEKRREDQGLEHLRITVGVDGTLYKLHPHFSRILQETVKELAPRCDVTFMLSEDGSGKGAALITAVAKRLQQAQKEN
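Test system: recombinant HKDC1 (HK5) hexokinase enzyme, produced in-house / Doses: 20 µM test compound, 1% DMSO / Timing: 90 min, room temperature / Detection: G6PDH/diaphorase-coupled fluorescence, 1 mM NADP, 100 µM resazurin, 525/613 nm / Control set: DMSO wells with and without enzyme mix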
G6PDH CS: L. mesenteroides G6PDH inhibitors, counter-screen for G6PDH-coupled screening assays, biochemical, Leuconostoc mesenteroides enzyme. Purified L. mesenteroides G6PDH, diaphorase/resazurin coupled fluorescence, 45 min. inhibition, % at 5 µM. 0.12% of 200,000 active; in the data active = inhibition above about 50%
Diaph inh CS: diaphorase inhibitors and chemical oxidizers, primary screen, counter-screen for diaphorase-coupled primary assays, biochemical, uHTS, resorufin fluorescence. diaphorase resazurin-to-resorufin fluorescence, NADH, 16 min; bacterial (C. kluyveri) enzyme, not human. inhibition, % at 20 µM. 0.69% of 190,000 active. AID 1217, 2008;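 active = primary screen inhibition at 20 µM above a set limit, cut at about 50% in these data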;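 also: plate controls were DMSO with full reaction for no effect and wells lacking NADH for full effect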
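material = Clostridium kluyveri diaphorase enzyme | amount = 0.14 U/mL diaphorase, enzyme working solution | schedule = incubation 16 min, room temperature | detection = fluorescence of resorufin formed from resazurin, Ex 544/Em 590 nm | benchmarks = positive control minus NADH, DMSO neutral control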
PfG6PD inh: PfG6PD enzyme inhibitors, primary screen, biochemical, fluorescence intensity, uHTS; glucose-6-phosphate dehydrogenase-6-phosphogluconolactonase (Plasmodium falciparum 3D7); PfGluPho enzyme, NADPH resazurin-diaphorase fluorescence; inhibition, % at 20 µM; 0.78% of 350,000 active;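 active = inhibition reaching at least a set limit at 20 µM in the primary screen, cut at about 59% in these data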;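 also: 0% = DMSO wells with substrate and 100% = DMSO wells lacking glucose-6-phosphate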
PfGluPho conf: PfG6PD inhibitors, hit retest, confirmation, biochemical, fluorescence intensity, single concentration. shares compounds with PfG6PD inh. recombinant PfGluPho, NADPH-diaphorase-resazurin fluorescence. inhibition, % at 20 µM. 34% of 2,400 active. AID 504753, 2011;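 active = inhibition of at least 50% at 20 µM in any single replicate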;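 also: 0% = DMSO with substrate and 100% = DMSO lacking glucose-6-phosphate substrate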
Diaph ctr 10uM: diaphorase inhibitors and chemical oxidizers, confirmation, counter-screen for P. falciparum G6PD inhibitor project, biochemical, fluorescence intensity, 10 µM NADPH; shares compounds with PfG6PD inh; diaphorase-coupled resazurin reduction, NADPH 10 uM; inhibition, % at 20 µM; 39% of 820 active;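 active = average inhibition reaching 50% or more with the compound at 20 µM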;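 also: resorufin red fluorescence formed as diaphorase reduces resazurin using NADPH; 0% = DMSO with enzyme and 100% = DMSO without enzyme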
Diaph ctr 30uM: diaphorase inhibitors and chemical oxidizers, confirmation, counter-screen for P. falciparum G6PD inhibitor project, biochemical, fluorescence intensity, 30 µM NADPH; shares compounds with PfG6PD inh; Diaphorase/resazurin coupled assay, resorufin fluorescence; inhibition, % at 20 µM; 29% of 820 active; AID 504863, 2011;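 active = inhibition averaging 50% or more, tested at 20 µM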;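 also: 0% = DMSO with enzyme and 100% = DMSO wells lacking diaphorase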
An asterisk follows results filed as active; x = no result given; ! = a repeat was not active. An excerpt weighted towards active compounds, which were near 1.2% of everything screened.

SMILES | HKDC1 inhibitor | G6PDH CS | Diaph inh CS | PfG6PD inh | PfGluPho conf | others
COC(C[C@H](O)C[C@H](O)[C@H](C)OCc1ccccc1)OC | 0.3 | x | x | -10.1 | x
Cc1ccc(S(=O)(=O)SCCCSS(=O)(=O)c2ccc(C)cc2)cc1 | -2.6 | x | x | 123.1* | 81.4* | Diaph ctr 10uM=-33.6;Diaph ctr 30uM=-26.7
O=C(Nc1ccc(Cl)cc1)c1ccc(-n2cncn2)c([N+](=O)[O-])c1 | 2.1 | -12.8 | 7.5 | 83.7* | 35.4
COc1ccc(NC2CCCN(Cc3cccc4cnccc34)C2)cc1OC (centres undefined) | 6.8 | x | x | 64.8* | 58.1* | Diaph ctr 10uM=9.7;Diaph ctr 30uM=1.8
CC(=O)N1CCN(c2nc3ccc([N+](=O)[O-])cc3s2)CC1 | -2.1 | x | x | 6.1 | x
O=C(c1sc2cc(F)ccc2c1Cl)N1CCN(c2cccc(Cl)c2)CC1 | -11.6 | -20.6 | 22.5 | 9.1 | x
Cc1nc2oc3c(NCc4ccccc4)ncnc3c2c2c1COC(C)(C)C2 | 26.4 | 11.1 | 28.0 | 18.6 | x
CCc1nnc(NC(=O)c2ccc(Cl)nc2)s1 | -1.8 | 4.0 | 12.5 | 77.7* | 56.9* | Diaph ctr 10uM=48.5;Diaph ctr 30uM=40.6
CC(C)CN(Cc1c(O)ccc2ccccc12)CC(C)C | 8.9 | 31.5 | 44.3 | 17.4 | x
Cc1ccc(S(=O)(=O)CCC(=O)OCc2nnc(-c3ccccc3)o2)cc1 | -4.7 | x | x | 5.5 | x
CC(C)CCNc1nnnc2c1sc1nc(N3CCOCC3)c3c(c12)CC(C)(C)SC3 | 8.0 | -1.2 | 28.0 | -1.1 | x
COc1cc(N)c2ncccc2c1OC | 6.1 | x | x | 70.5* | 73.7* | Diaph ctr 10uM=22.3;Diaph ctr 30uM=8.1
CC1(C)Nc2ccc(O)cc2-c2c1ssc2=S | 12.4 | 7.9 | 44.6 | 72.0* | 54.5* | Diaph ctr 10uM=0.2;Diaph ctr 30uM=9.7
Cc1ccccc1-n1c(-c2ccc3ccccc3n2)n[nH]c1=S | 1.0 | x | x | 68.8* | 56.4* | Diaph ctr 10uM=15.4;Diaph ctr 30uM=17.4
CCCOc1ccc(N)cc1N | 26.4 | 42.2 | 37.6 | 115.4* | 69.6* | Diaph ctr 10uM=51.7*;Diaph ctr 30uM=50.6*
COc1cc([N+](=O)[O-])ccc1-c1ccc(/C=N\n2cnnc2)o1 | 1.0 | x | x | 4.4 | x
COc1ccc(CCN2C(=O)CSC2=Nc2ccc(C(C)C)cc2)cc1OC | 4.2 | x | x | 47.5 | -8.3
COc1ccc(OC)c2c1C(=O)C(Cl)=C(Cl)C2=O | 23.6 | x | x | 125.5* | 112.2* | Diaph ctr 10uM=80.5*;Diaph ctr 30uM=42.4
Oc1ccc(N2CCN(C(c3cccs3)c3nnnn3CCc3ccccc3)CC2)cc1 (centres undefined) | 5.0 | -6.0 | 25.6 | 66.3* | 8.1
C[C@H]1CN([C@@H](C)CO)C(=O)CCCn2cc(nn2)CO[C@@H]1CN(C)C(=O)c1ccncc1 | x | x | x | -13.4 | x
O=C(c1ccc2nc(-c3ccco3)c(-c3ccco3)nc2c1)N1CCN(c2ncccn2)CC1 | 20.8 | 27.1 | 66.5* | 68.5* | 1.8
COc1cccc(/C=N/NC(=S)Nc2cccc(S(=O)(=O)N(C)C)c2)c1 | -7.1 | x | x | 66.7* | 0.7
COc1cccc(CN(C)C[C@H]2OCc3cnnn3CCCC(=O)N([C@@H](C)CO)C[C@@H]2C)c1 | x | x | x | -10.9 | x
COc1ccc2c(CC(=O)NNC(=O)c3ccc(O)cc3)coc2c1 | -3.3 | x | x | 3.0 | x
CCn1nc(C(=O)OCC(=O)N(CCC#N)c2ccccc2)c2ccccc2c1=O | -2.2 | x | x | 11.6 | x
SMILES | HKDC1 inhibitor | G6PDH CS | Diaph inh CS | PfG6PD inh | PfGluPho conf | others
C=CCSc1nnc(NC(=O)c2ccc(Cl)nc2)s1 | 3.4 | 3.0 | -1.1 | 82.2* | 77.9* | Diaph ctr 10uM=71.8*;Diaph ctr 30uM=49.2
CCCOc1ccc2oc(=O)c3c(c2c1)CCCN3C(=O)CN(C)Cc1ccccc1 | 2.4 | 4.4 | 19.9 | 77.8* | 39.1
CCOc1ccccc1NC(=O)CCCc1nc2ccccc2c(=O)[nH]1 | -10.2 | -2.7 | 7.0 | 67.1* | 53.0* | Diaph ctr 10uM=38.6;Diaph ctr 30uM=36.1
Nc1ccc(Oc2ncccn2)cc1 | 20.9 | x | x | 66.3* | 26.5
COc1ccc(NC(=O)COC(=O)CNC(=O)c2cccs2)cc1Cl | -3.2 | x | x | 5.6 | x
CCN1CCN(C(=S)c2ccc(Cl)c(Cl)c2)CC1 | -2.0 | -4.6 | 10.1 | 59.4* | 55.4* | Diaph ctr 10uM=24.3;Diaph ctr 30uM=-16.1
Oc1c(CN2CCOCC2)cc(CN2CCOCC2)c(O)c1O | -5.5 | x | x | 82.0* | 64.0* | Diaph ctr 10uM=51.8*;Diaph ctr 30uM=54.6*
S=c1[nH]c(-c2ccc(Cl)cc2)cs1 | 5.5 | -9.0 | 23.1 | 62.4* | 2.6
Cc1ccc(N=Cc2ccc[nH]2)c(O)c1 | 7.3 | -30.9 | 31.4 | 76.7* | 39.8
O=C1c2c(O)ccc(O)c2C(=O)c2c(NCCNCCO)ccc(NCCNCCO)c21 | 4.5 | x | x | 62.3*! | 10.8
COc1cccc(CSc2nnc(CSc3nc4nc(C)cc(C)n4n3)s2)c1 | 34.1 | 29.2 | 29.3 | 26.9 | x
N#Cc1cccc(S(=O)(=O)NNC(=O)C23CC4CC(CC(C4)C2)C3)c1 | -4.5 | x | x | -7.2 | x
O=C(COc1ccc(-c2nnco2)cc1)Nc1c(Cl)cccc1C(F)(F)F | -1.0 | x | x | 4.7 | x
COc1cccc(C2Nc3c(F)cc(Br)cc3C3C=CCC32)c1OC (centres undefined) | -3.7 | -4.5 | 21.8 | -6.9 | x
NC(=S)N/N=C\c1ccccc1OCc1ccccc1 | -6.2 | -1.9 | 22.1 | 16.4 | x
Cc1ccc2c(nc3s/c(=C\c4ccc(-c5ccccc5C(=O)O)o4)c(=O)n32)c1C | 9.6 | x | x | 24.6 | x
Cc1cc(C)n2c(=S)[nH]nc2n1 | -1.9 | 1.7 | 31.4 | 71.0* | 19.6
Nc1nc2ccc(S(=O)(=O)N3CCCCC3)cc2s1 | -2.8 | -2.3 | -3.5 | 64.8* | 40.4
Cc1ccc2nc(N/N=C/c3ccco3)cc(C)c2c1 | 0.5 | 1.5 | -11.6 | 63.8* | 27.7
O=c1ccn(-c2cccc(C(F)(F)F)c2)nc1-c1ccn(-c2ccccc2)n1 | 1.2 | -21.4 | 15.2 | 90.7* | 72.6* | Diaph ctr 10uM=65.8*;Diaph ctr 30uM=55.3*
COc1ccc(OC)c(/C=N/NC(=O)c2cccc3ccccc23)c1 | -1.9 | x | x | -3.3 | x
O=C(NC1CCCCC1)C(=S)NCCc1ccccc1 | -3.9 | 5.1 | 3.0 | 65.4* | 4.2
Brc1cccc(Nc2nc(-c3cccnc3)cs2)c1 | -1.4 | x | x | 59.6* | -14.0
O=[N+]([O-])c1cc(Cc2ccccc2)cc(C=Nc2ccc(N3CCOCC3)cc2)c1O | 20.5 | 1.2 | 32.9 | 37.7 | x
